ChEMBL document CHEMBL1139081, “Rational design, synthesis, and structure-activity relationship of benzoxazolones: new potent mglu5 receptor antagonists based on the fenobam structure” (Bioorg Med Chem Lett, 2007)

How the values were obtained:
[1] = molecular target: T1, Metabotropic glutamate receptor 5 (Homo sapiens, UniProt P41594); assay: Binding affinity to mGluR5
[2] = molecular target: T1, Metabotropic glutamate receptor 5; assay: Antagonist activity at mGluR5 assessed as inhibition of Ca2+ […] by FLIPR; type: functional
[3] = Clearance in rat; type: ADME, organism-based; conditions: in vivo
[4] = Oral bioavailability in rat; type: ADME, organism-based; conditions: in vivo
[5] = Volume of distribution in rat; type: ADME, organism-based; conditions: in vivo
[6] = Half life in rat; type: ADME, organism-based; conditions: in vivo
[7] = Ratio of drug level in brain to plasma in rat after 3 hrs; type: ADME; conditions: brain and plasma
Procedure, shortened: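 Blood/brain partitioning checked 3 h after administration as brain-to-plasma concentration ratio; cerebrospinal fluid concentration also measured, expressed as percentage of plasma concentration.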

Mus musculus = organism: Mus musculus; assay: Decrease in stress-induced hyperthermia in NMRI mouse; type: functional; conditions: read-out: MED
Procedure, shortened: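 Stress-induced hyperthermia model of anxiety in NMRI mice, read as change in temperature (DT). Oral dosing at 10 and 30 mg/kg, vehicle 0.3% Tween 80 in 0.9% NaCl, 60 min pre-treatment. Each group compared to vehicle by independent t-test.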

T1 sequence (P41594 whole entry): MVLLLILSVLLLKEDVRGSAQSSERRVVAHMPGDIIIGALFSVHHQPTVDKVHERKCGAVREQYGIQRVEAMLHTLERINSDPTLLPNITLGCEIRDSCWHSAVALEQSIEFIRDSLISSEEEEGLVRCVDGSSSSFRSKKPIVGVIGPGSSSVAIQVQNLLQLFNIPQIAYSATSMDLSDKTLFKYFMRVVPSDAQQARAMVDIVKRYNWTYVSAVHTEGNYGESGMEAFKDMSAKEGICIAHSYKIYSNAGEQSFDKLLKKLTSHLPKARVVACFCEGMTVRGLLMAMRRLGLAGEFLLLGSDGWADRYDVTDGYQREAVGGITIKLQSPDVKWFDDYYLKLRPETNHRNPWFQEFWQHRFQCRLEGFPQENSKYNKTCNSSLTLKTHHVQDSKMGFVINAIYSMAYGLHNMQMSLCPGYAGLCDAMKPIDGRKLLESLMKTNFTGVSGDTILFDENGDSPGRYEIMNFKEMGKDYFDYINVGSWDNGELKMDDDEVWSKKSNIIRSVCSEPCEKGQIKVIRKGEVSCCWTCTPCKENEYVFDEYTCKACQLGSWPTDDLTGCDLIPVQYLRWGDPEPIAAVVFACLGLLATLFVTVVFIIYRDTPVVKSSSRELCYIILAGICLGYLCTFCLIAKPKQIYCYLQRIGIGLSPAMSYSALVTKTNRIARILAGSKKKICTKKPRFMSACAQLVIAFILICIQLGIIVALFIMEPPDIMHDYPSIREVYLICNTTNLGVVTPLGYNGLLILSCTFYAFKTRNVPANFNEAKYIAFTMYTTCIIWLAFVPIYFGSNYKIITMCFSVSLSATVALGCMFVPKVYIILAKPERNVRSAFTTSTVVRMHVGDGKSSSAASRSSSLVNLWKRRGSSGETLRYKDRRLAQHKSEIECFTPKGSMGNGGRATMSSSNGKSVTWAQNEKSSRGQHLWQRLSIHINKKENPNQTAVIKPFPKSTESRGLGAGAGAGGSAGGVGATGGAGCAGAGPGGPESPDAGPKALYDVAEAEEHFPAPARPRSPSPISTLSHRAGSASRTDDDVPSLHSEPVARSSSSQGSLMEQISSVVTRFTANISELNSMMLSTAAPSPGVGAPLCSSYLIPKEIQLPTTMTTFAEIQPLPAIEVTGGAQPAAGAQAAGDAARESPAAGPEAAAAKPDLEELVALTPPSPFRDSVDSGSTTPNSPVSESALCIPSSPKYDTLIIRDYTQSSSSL

Ki [1] [nM] | Structure (SMILES) | other results
> 10000 | Cn1c(=O)[nH]c2c(C(=O)Nc3cccc(Cl)c3)cccc21 | 
> 10000 | O=C(Nc1ccccc1Cl)c1cccc2oc(=O)[nH]c12 | 
397 | O=C1Cc2cccc(C(=O)Nc3cccc(Cl)c3)c2N1 | 
109 | Cc1cccc(NC(=O)c2cccc3oc(=O)[nH]c23)c1 | IC50 [2]: 104 nM
3900 | O=C(Nc1cccc(Cl)c1)c1cccc2cc[nH]c12 | 
> 10000 | O=C(Nc1cccc(Cl)c1)c1cccc2[nH]c(=O)oc12 | 
56 | O=C(Nc1cccc(Br)c1)c1cccc2oc(=O)[nH]c12 | IC50 [2]: 94 nM
3800 | O=C(Nc1ccc(Cl)cc1)c1cccc2oc(=O)[nH]c12 | 
2200 | O=C(Nc1ccccc1)c1cccc2oc(=O)[nH]c12 | 
485 | O=C(Nc1cccc(C(F)(F)F)c1)c1cccc2oc(=O)[nH]c12 | 
> 10000 | O=C(Nc1cc(Cl)cc(Cl)c1)c1cccc2oc(=O)[nH]c12 | 
3900 | COc1cccc(NC(=O)c2cccc3oc(=O)[nH]c23)c1 | 
251 | O=C(Nc1ccccn1)c1cccc2oc(=O)[nH]c12 | 
95 | Cc1cccc(NC(=O)c2cccc3oc(=O)[nH]c23)n1 | IC50 [2]: 60 nM; clearance [3]: 8.2 mL/min/kg; bioavailability [4]: 64%; Vd [5]: 0.18 L/kg; half-life [6]: 13.2 min; Kp at 3 h [7]: 0.06; minimal effective dose (Mus musculus): 10 mg/kg
> 10000 | O=C(Nc1cccc(Cl)c1)c1cccc2nn[nH]c12 | 
327 | N#Cc1cccc(NC(=O)c2cccc3oc(=O)[nH]c23)c1 | 
> 10000 | CC(=O)Nc1ccccc1C(=O)Nc1cccc(Cl)c1 | 
> 10000 | O=C(Nc1cccc(Cl)c1)c1cccc2nc[nH]c12 | 
3100 | Cc1cc(NC(=O)c2cccc3oc(=O)[nH]c23)ccn1 | 
250 | Cc1nc(NC(=O)c2cccc3oc(=O)[nH]c23)cs1 | 
2900 | O=C1COc2cccc(C(=O)Nc3cccc(Cl)c3)c2N1 | 
68 | O=C(Nc1cccc(Cl)c1)c1cccc2oc(=O)[nH]c12 | IC50 [2]: 195 nM
1970 | Cc1nccc(NC(=O)c2cccc3oc(=O)[nH]c23)n1 | 
3900 | O=C(Nc1cccc(Cl)c1)c1cccc2[nH]c(=O)[nH]c12 | 
